≈ marks a conversion by molar mass, not a printed value. Calls of active or inactive are those of the source. The calls are words filed in the database; no cut-off is given here.
Experiments:
Lymphoma cell line = test: Clastogenicity in mouse Lymphoma cells at 5 ug/ml; type: toxicity, cell-based
[1] = Solubility of compound in fasted simulated intestinal fluid at 1 mg after 4 hrs by HPLC-UV analysis; type: physicochemical; conditions: fasted simulated intestinal fluid
Summary of the method: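 1 mg solid shaken in 1 mL FaSSIF (3 mM sodium taurocholate, 0.75 mM lecithin, phosphate buffer pH 6.5) at 900 rpm for 4 h at room temperature, then filtered. Supernatant quantified by HPLC-UV against single-point DMSO calibration. Range 1–1000 μg/mL.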

[2] = Toxicity in Crl:WI(Han) rat at 100 to 1000 mg/kg/day, po via gavage for 7 days; type: organism-based; conditions: in vivo, 168 h
Summary of the method: (§1)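 Male Crl:WI(Han) rats received compound by oral gavage in a 7-day repeat-dose study at 100, 300 and 1000 mg/kg/day. Endpoints were in-life clinical signs (food consumption, body weight, piloerection), macroscopic observations, histopathology, clinical pathology and liver gene expression profiling.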

[3] = Dissociation constant, pKa of the compound by UV-spectroscopy; type: physicochemical
Summary of the method: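 Sirius T3 acid–base titration with UV read-out: 5 μL of 10 mM sample, absorbance over 54 pH values in about 5 min. Methanol cosolvent with Yasuda–Shedlovsky extrapolation used when precipitation occurred.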

[4] = Kinetic aqueous solubility of the compound in phosphate buffer at pH 7.4 by CLND assay; type: physicochemical; conditions: phosphate buffer, read-out: Kinetic_solubility
Summary of the method: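 From 10 mM DMSO stock diluted 1:20 into pH 7.4 PBS, equilibrated 1 h at RT, filtered. Filtrate quantified by calibrated flow-injection CLND. Dynamic range 1–500 μM.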

[5] = Mutagenicity in Salmonella typhimurium at 1500 ug/plate by Ames test; type: toxicity; conditions: salmonella enterica subsp. enterica serovar typhimurium
[6] = Ratio of AUC (0 to 24 hrs) in conscious unrestrained telemetered Crl:WI(Han) rat at 300 mg/kg/day, po via gavage for 7 days measured on day 7 to AUC (0 to 24 hrs) in Leishmania donovani LV9 amastigotes infected BALB/c mouse at 25 mg/kg, po administered bid for 10 days measured on day 10; type: ADME, organism-based; conditions: in vivo, read-out: TI
Summary of the method: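 Index = AUC0–24 on day 7 of the rat study / AUC0–24 on day 10 of the mouse efficacy model. Rat arm: male Crl:WI(Han) rats, oral gavage once daily for 7 days at 100, 300 or 1000 mg/kg/day. Mouse arm: female BALB/c infected i.v. with ~2×10^7 L. donovani LV9 amastigotes, dosed orally twice daily for 10 days from day 7 post-infection in 0.5% HPMC, 0.4% Tween 80, 0.5% benzyl alcohol.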

[7] = Toxicity in Crl:WI(Han) rat assessed as drug tolerability dose at 100 to 1000 mg/kg/day, po via gavage for 7 days; type: organism-based; conditions: in vivo, read-out: Activity
Summary of the method: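 Male Crl:WI(Han) rats dosed by oral gavage once daily in a 7-day repeat-dose study at 100, 300 and 1000 mg/kg/day. Tolerated doses judged from in-life and clinical signs, macroscopic observations, histopathology, clinical pathology and liver gene expression profiling versus controls.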

Leishmania donovani [8] = test: Antileishmanial activity against Leishmania donovani […] in human THP1 cells by intramacrophage assay; type: functional, organism-based; conditions: Leishmania donovani, THP-1
[9] = Toxicity in Crl:WI(Han) rat assessed as kidney vacuolation at 300 mg/kg/day, po via gavage for 7 days by histological analysis; type: organism-based; conditions: in vivo, 168 h; summary of the method: as §1
[10] = Toxicity in rabbit cardiac ventricular wedge assessed as QT shortening at 10 uM relative to control; type: tissue-based, Oryctolagus cuniculus, Cardiac ventricle
[11] = biological target: Cyclin-dependent kinase 2 (Homo sapiens) (UniProt P24941); test: Inhibition of human CDK2 by kinobeads-based assay
[12] = Therapeutic index, ratio of fCmax in conscious unrestrained telemetered Crl:WI(Han) rat at 300 mg/kg/day, po via gavage for 7 days measured on day 1 to fCmax in Leishmania donovani LV9 amastigotes infected BALB/c mouse at 25 mg/kg, po administered bid for 10 days measured on day 1; type: organism-based; conditions: in vivo, read-out: TI
Summary of the method: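 Index = free Cmax on day 1 of the rat cardiovascular study / free Cmax on day 1 of the mouse efficacy model. Rat arm: conscious, unrestrained, telemetered male CRL:WI(Han) rats given a single oral dose (up to 1000 mg/kg). Mouse arm: female BALB/c infected i.v. with L. donovani LV9 amastigotes, dosed orally twice daily from day 7 post-infection in 0.5% HPMC, 0.4% Tween 80, 0.5% benzyl alcohol.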

Leishmania donovani [13] = test: Antileishmanial activity against Leishmania donovani LV9 amastigotes infected in BALB/c mouse assessed as suppression of parasite load within liver at 25 mg/kg, po administered bid for 10 days relative to control; type: functional
Summary of the method: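 Female BALB/c mice, 5 per group, infected i.v. with about 2×10^7 L. donovani LV9 amastigotes harvested from infected hamster spleen. Oral dosing starts day 7 post-infection, in 0.5% HPMC/0.4% Tween 80/0.5% benzyl alcohol, or 10% DMSO/60% PEG400/30% water for the 5-day 50 mg/kg regimen. Dosing solutions made fresh daily. Killed day 14 (5-day) or 19 (10-day). Liver smears give LDU (amastigotes/500 nucleated cells × organ weight). Mean LDU compared with vehicle control gives % suppression.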

[14] = Toxicity in Crl:WI(Han) rat assessed as pancreas vacuolation at 300 mg/kg/day, po via gavage for 7 days by histological analysis; type: organism-based; conditions: in vivo, 168 h; summary of the method: as §1
[15] = Intrinsic clearance in CD1 mouse liver microsomes at 0.5 uM after 3 to 30 mins in presence of NADPH by UPLC-MS/MS analysis; type: ADME, Microsome
Summary of the method: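 0.5 μM compound with female CD1 mouse or human liver microsomes, started with excess NADPH in 50 mM potassium phosphate pH 7.4. Aliquots at 0, 3, 6, 9, 15 and 30 min quenched in acetonitrile with internal standard. UPLC-MS/MS; rate constant from exponential decay of compound/IS ratio. Verapamil as positive control.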

[16] = biological target: Voltage-gated inwardly rectifying potassium channel KCNH2 (Homo sapiens, UniProt Q12809); test: Inhibition of human ERG by patch clamp assay
Sequence of Voltage-gated inwardly rectifying potassium channel KCNH2 (Q12809 whole entry): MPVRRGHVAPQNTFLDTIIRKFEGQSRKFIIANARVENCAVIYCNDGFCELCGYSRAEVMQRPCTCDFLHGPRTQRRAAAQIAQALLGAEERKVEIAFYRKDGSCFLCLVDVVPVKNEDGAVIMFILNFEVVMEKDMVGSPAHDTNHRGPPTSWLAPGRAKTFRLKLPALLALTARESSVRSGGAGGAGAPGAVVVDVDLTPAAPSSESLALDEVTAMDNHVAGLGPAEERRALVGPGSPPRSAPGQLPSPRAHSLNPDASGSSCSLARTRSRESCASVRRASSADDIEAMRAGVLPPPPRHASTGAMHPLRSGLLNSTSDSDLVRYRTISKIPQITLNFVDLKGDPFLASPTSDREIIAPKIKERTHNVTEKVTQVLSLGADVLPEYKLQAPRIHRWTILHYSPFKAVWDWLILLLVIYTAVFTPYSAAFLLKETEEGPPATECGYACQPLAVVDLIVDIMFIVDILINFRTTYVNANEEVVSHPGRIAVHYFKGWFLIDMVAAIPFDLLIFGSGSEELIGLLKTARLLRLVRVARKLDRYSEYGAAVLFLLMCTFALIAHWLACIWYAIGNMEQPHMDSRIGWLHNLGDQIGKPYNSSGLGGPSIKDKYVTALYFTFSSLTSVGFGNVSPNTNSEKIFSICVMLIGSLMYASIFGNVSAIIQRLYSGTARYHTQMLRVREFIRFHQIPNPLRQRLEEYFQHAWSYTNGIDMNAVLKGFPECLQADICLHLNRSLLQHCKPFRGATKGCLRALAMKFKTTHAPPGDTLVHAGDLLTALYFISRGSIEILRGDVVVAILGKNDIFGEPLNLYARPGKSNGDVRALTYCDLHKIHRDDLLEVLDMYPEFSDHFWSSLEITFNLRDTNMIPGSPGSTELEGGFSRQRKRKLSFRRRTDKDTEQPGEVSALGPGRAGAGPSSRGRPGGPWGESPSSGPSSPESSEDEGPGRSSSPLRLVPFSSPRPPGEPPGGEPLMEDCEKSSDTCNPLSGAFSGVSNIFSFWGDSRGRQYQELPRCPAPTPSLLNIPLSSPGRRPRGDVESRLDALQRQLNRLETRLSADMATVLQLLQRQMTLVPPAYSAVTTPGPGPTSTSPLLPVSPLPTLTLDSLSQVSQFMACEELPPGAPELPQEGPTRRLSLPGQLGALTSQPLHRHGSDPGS

[17] = Toxicity in Crl:WI(Han) rat assessed as multiple organ changes at 1000 mg/kg/day, po via gavage for 7 days by histological analysis; type: organism-based; conditions: in vivo, 168 h; summary of the method: as §1
[18] = Toxicity in Crl:WI(Han) rat assessed as irregular breathing at 1000 mg/kg/day, po via gavage for 7 days; type: organism-based; conditions: in vivo, 168 h
Summary of the method: (§2)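 Male Crl:WI(Han) rats given oral gavage daily for 7 days at 100, 300 and 1000 mg/kg/day. Clinical signs, macroscopic findings, clinical pathology versus controls, and a liver gene expression panel for hepatic toxicity mechanisms.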

[19] = Cardiotoxicity in Crl:WI(Han) rat up to 600 mg/kg, po via gavage; type: toxicity, organism-based; conditions: in vivo
[20] = Toxicity in Crl:WI(Han) rat assessed as reduction in food consumption at 1000 mg/kg/day, po via gavage for 7 days; type: organism-based; conditions: in vivo, 168 h; summary of the method: as §1
[21] = Toxicity in Crl:WI(Han) rat assessed as stomach distension at 100 to 1000 mg/kg/day, po via gavage for 7 days; type: organism-based; conditions: in vivo, 168 h; summary of the method: as §1
Cytochrome P450 3A4 = Cytochrome P450 3A4 (Homo sapiens, UniProt P08684); test: Inhibition of CYP3A4 in human liver microsomes using midazolam as substrate preincubated for 20 mins followed by substrate addition and measured after 5 mins by LC-MS/MS analysis; type: ADME
Sequence of Cytochrome P450 3A4 (P08684 whole entry): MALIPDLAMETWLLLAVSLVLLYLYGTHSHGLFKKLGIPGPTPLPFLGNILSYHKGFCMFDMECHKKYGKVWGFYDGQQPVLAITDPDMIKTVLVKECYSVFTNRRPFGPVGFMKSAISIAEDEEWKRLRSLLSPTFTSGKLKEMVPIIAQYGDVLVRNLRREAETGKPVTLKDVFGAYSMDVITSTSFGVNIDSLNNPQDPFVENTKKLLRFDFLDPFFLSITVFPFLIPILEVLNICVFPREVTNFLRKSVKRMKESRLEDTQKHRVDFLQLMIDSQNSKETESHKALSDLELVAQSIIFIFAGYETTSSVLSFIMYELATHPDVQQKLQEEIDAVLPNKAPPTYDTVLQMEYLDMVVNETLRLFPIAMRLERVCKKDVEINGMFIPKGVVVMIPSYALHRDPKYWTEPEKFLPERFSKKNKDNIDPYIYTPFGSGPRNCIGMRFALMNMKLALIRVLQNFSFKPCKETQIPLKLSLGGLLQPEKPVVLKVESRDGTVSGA
Summary of the method: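 Pooled human liver microsomes (final 0.1 mg/mL) with midazolam marker substrate, monitoring CYP3A4-specific metabolite. Test compound at eight concentrations, 0.1–100 μM, final organic ≤0.5%. Preincubated at 37 °C for 20 min, then substrate or cofactor added and incubated 5 min at 37 °C. Stopped with ice-cold acetonitrile; LC-MS/MS read-out gives pIC50.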

[22] = Toxicity in Crl:WI(Han) rat assessed as effect on liver gene expression in liver at 100 to 1000 mg/kg/day, po via gavage for 7 days; type: organism-based; conditions: in vivo, 168 h; summary of the method: as §2
[23] = Toxicity in Crl:WI(Han) rat assessed as piloerection at 1000 mg/kg/day, po via gavage for 7 days; type: organism-based; conditions: in vivo, 168 h; summary of the method: as §1
CYP1A1 = test: Toxicity in Crl:WI(Han) rat assessed as increase in CYP1A1 gene expression in liver at 100 to 1000 mg/kg/day, po via gavage for 7 days; type: organism-based; conditions: Crl:WI(Han), liver, read-out: FC; summary of the method: as §2

Which Activity (Lymphoma cell line) does the source give for `COc1ccccc1-c1n[nH]c2nc(N[C@H]3CC[C@H](NS(=O)(=O)CCC(F)(F)F)CC3)nc(OC)c12` here?
Its Activity is “Non-Toxic”.

And the solubility at 4 h [1]?
Its solubility at 4 h is 25 to 130 µg/mL (≈ 47.3 to 246 µM).

What about the Activity [2] of the same compound?
Its Activity is “Toxic”.

What about the pKa [3] of the same compound?
Its pKa is 4.1.

And the solubility kinetic [4]?
Its solubility kinetic is 68 µM (≈ 35.9 µg/mL).

What about the Activity [5] of the same compound?
Its Activity is “Non-Toxic”.

And the selectivity ratio [6]?
The selectivity ratio was 19.

And the MTD at 168 h [7]?
Its MTD at 168 h is 100 to 300 mg/kg.

What about the EC50 (Leishmania donovani [8]) of the same compound?
Its EC50 is 0.398 µM.

And the Activity [9]?
The Activity was “Toxic”.

What about the Activity [10] of the same compound?
The Activity was 11.3%.

And the inhibition [11]?
The inhibition was “Active”.

What about the selectivity ratio [12] of the same compound?
Its selectivity ratio is 12.

And the Activity (Leishmania donovani [13])?
Its Activity is over 95%.

What about the Activity [14] of the same compound?
The Activity was “Toxic”.

What about the CLH [15] of the same compound?
Its CLH is 1.1 mL/min/g.

What about the IC50 [16] of the same compound?
Its IC50 is 17.5 µM.

And the Activity [17]?
Its Activity is “Toxic”.

And the Activity [18]?
Its Activity is “Toxic”.

What about the Activity [19] of the same compound?
Its Activity is “Non-Toxic”.

What about the Activity [20] of the same compound?
Its Activity is “Toxic”.

What about the Activity [21] of the same compound?
Its Activity is “Toxic”.

What about the IC50 (Cytochrome P450 3A4) of the same compound?
The IC50 was 6.31 µM.

And the Activity [22]?
Its Activity is “Non-Toxic”.

And the Activity [23]?
The Activity was “Toxic”.

What about the fold induction at 168 h (CYP1A1) of the same compound?
The fold induction at 168 h was 43.
